Most compounds without a hit are left out; they make up all but 3.3% or so of the library.
rCAG binder: binders of r(CAG) RNA repeats, primary screen, biochemical, fluorescence; r(CAG) RNA repeat, TO-PRO-1 dye displacement fluorescence; inhibition, % at 3 µM; 370,000 tested, 1.3% active; AID 651821, 2012;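 active = inhibition above the plate cutoff, the mean of all test compounds on that plate plus 3 SD, cut at about 35% in these data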;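 also: higher means more dye released from RNA so lower well fluorescence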
ABHD4 inh: ABHD4 inhibitors, primary screen, biochemical, fluorescence polarization, mouse; (Lyso)-N-acylphosphatidylethanolamine lipase (Mus musculus), Q8VD66; purified mABHD4, FP-Rh probe fluorescence polarization; inhibition, % at 8.92 µM; 370,000 tested, 0.54% active;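 active = inhibition exceeding the mean over every tested compound plus 3 SD, cut at about 30% in these data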
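Assay system: mouse ABHD4 enzyme, wild type / Also added: fluorescent activity-based probe FP-Rh / Doses: single nominal dose of 8.92 µM, 0.89% DMSO final / Timing: 45 min compound pre-incubation plus 60 min probe step, 25 °C / Signal: FP readout, ex 525 nm / em 598 nm / Control set: S159A mutant/DMSO as 100%, compound-well median as 0%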
SIAE inh: human SIAE inhibitors, primary screen, biochemical, fluorescence polarization, FP-Rh probe, 1536-well HTS; 370,000 tested, 0.69% active; inhibition, % at 9.66 µM; SIAE FP-Rh probe binding;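 active = inhibition above a cutoff: mean of compounds within the control limits plus 3 SD of those, cut at about 17% in these data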
Target sequence (Q9HAT2 whole entry, looked up): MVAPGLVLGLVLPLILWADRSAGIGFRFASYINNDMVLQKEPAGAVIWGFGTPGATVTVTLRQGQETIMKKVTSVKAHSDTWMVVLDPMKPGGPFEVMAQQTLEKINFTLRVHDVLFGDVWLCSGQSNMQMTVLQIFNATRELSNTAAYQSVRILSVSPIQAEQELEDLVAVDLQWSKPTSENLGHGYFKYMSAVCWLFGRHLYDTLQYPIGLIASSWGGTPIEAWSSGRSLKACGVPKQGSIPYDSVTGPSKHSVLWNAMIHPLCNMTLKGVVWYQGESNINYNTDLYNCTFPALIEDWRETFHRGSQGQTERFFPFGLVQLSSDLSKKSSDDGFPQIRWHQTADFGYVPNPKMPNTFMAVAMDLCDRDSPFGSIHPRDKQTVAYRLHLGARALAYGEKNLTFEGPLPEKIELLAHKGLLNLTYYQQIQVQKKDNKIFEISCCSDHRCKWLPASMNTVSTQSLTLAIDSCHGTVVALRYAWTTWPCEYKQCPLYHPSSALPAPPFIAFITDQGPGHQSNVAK
TCR CD3 inh: inhibitors of human TCR-CD3 interaction, primary screen, biochemical, fluorescence, TAMRA-labeled TCR probe. AID 651800, 2012. T-cell receptor (TCR). 360,000 tested, 0.37% active. inhibition, % at 9.4 µM; in the data active = inhibition above about 19%;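 also: recombinant mutant TCR 2C K166C tagged with TAMRA read by polarization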
PRMT1 FP inh: PRMT1 methyltransferase inhibitors, primary screen, biochemical, fluorescence polarization. Protein arginine N-methyltransferase 1 (Homo sapiens), Q99873. recombinant PRMT1, activity-based probe fluorescence polarization. inhibition, % at 2.79 µM. 370,000 tested, 1.3% active. AID 652257, 2013;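 active = inhibition above about 21% made by adding two undisclosed values, limit read from the data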
SIAE confirm: human SIAE inhibitors, retest, confirmation, biochemical, fluorescence polarization, FP-Rh probe, triplicate; shares compounds with SIAE inh; inhibition, % at 9.66 µM; 2,300 tested, 13% active; SIAE FP-Rh activity-based probe;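 active = mean inhibition of the replicates above the hit cutoff set in the primary screen, cut at about 17% in these data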;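 also: inhibitors lower polarization as more probe stays unbound to SIAE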
A number is an active result.

For CCCCNC(=S)N/N=C/c1cccc(OCC)c1O the results were rCAG binder inactive, ABHD4 inh inactive, SIAE inh inactive, TCR CD3 inh inactive and PRMT1 FP inh inactive.
`CCOC(=O)c1cnc(SCC(=O)OCC(=O)NC2CCS(=O)(=O)C2)nc1N` (stereo unspecified) gave rCAG binder inactive, ABHD4 inh inactive, SIAE inh 18, TCR CD3 inh inactive, PRMT1 FP inh inactive and SIAE confirm inactive.
CCN(C(=O)CSc1nnc(-c2cccnc2)n1Cc1ccco1)c1ccccc1 was read as rCAG binder inactive, ABHD4 inh inactive, SIAE inh inactive and PRMT1 FP inh inactive.
Screening O=C(NNC(=O)C(c1ccccc1)c1ccccc1)c1ccccc1O returned rCAG binder inactive, ABHD4 inh inactive, SIAE inh inactive, TCR CD3 inh inactive and PRMT1 FP inh inactive.
Screening COc1ccc(N2CC(=O)N(c3ccc(OC)c(OC)c3)CC2=O)cc1OC returned rCAG binder inactive, ABHD4 inh inactive, SIAE inh 19, TCR CD3 inh inactive, PRMT1 FP inh inactive and SIAE confirm inactive.
`Cc1cccc(OCCn2cc(/C=N/NC(=O)c3ccncc3)c3ccccc32)c1` gave rCAG binder inactive, ABHD4 inh inactive, SIAE inh 31, TCR CD3 inh inactive, PRMT1 FP inh inactive and SIAE confirm inactive.
`Cc1ccc(C2Nc3cccc4cccc(c34)N2)s1` gave rCAG binder inactive, ABHD4 inh inactive, SIAE inh 27, TCR CD3 inh inactive, PRMT1 FP inh inactive and SIAE confirm inactive.
For COC(=O)[C@H]1C[C@]2(C(/C=C(\C)CCC=C(C)C)S(=O)(=O)c3ccccc3)c3ccccc3N[C@H]2N1 (stereo partly specified) the results were ABHD4 inh inactive, SIAE inh inactive and PRMT1 FP inh inactive.
For COC(=O)C1CN(Cc2cn(Cc3ccccc3)nn2)CCS(=O)(=O)N1Cc1ccc(Cl)cc1 (stereo unspecified) the results were rCAG binder inactive, ABHD4 inh inactive, SIAE inh inactive and PRMT1 FP inh inactive.
`Clc1cccc(C2Nc3cccc4cccc(c34)N2)c1Cl` gave rCAG binder inactive, ABHD4 inh inactive, SIAE inh inactive, TCR CD3 inh inactive and PRMT1 FP inh inactive.
`CN(Cc1ccccc1Br)C(=O)CN1C(=O)NC2(CCCCCC2)C1=O` gave rCAG binder inactive, ABHD4 inh inactive, SIAE inh 19, TCR CD3 inh inactive, PRMT1 FP inh inactive and SIAE confirm inactive.
Cn1c(SCc2ccccc2)nnc1-c1cnccn1 was read as rCAG binder inactive, ABHD4 inh inactive, SIAE inh 20, TCR CD3 inh inactive, PRMT1 FP inh inactive and SIAE confirm inactive.
O=C(N/N=C/c1cn(Cc2ccccc2)c2ccccc12)c1cc(O)cc(O)c1 was read as rCAG binder inactive, ABHD4 inh inactive, SIAE inh 20, TCR CD3 inh inactive, PRMT1 FP inh inactive and SIAE confirm inactive.
Screening CN(CCO)c1cccc2c1S(=O)(=O)N(Cc1cn(Cc3ccc(Cl)cc3)nn1)Cc1ccccc1O2 returned rCAG binder inactive, ABHD4 inh inactive, SIAE inh inactive and PRMT1 FP inh inactive.
For C=CCNC(=O)C(=O)NCC1CCCN1S(=O)(=O)c1cccs1 (stereo unspecified) the results were rCAG binder inactive, ABHD4 inh inactive, SIAE inh 20, TCR CD3 inh inactive, PRMT1 FP inh inactive and SIAE confirm inactive.
Screening CCSc1nsc(NC(=O)Nc2ccccc2Cl)n1 returned rCAG binder inactive, ABHD4 inh inactive, SIAE inh inactive, TCR CD3 inh inactive and PRMT1 FP inh inactive.
C#CCOCCOCCOCCNc1nc(N2CCN(C(=O)Cn3cc(CCCN=C(N)N)nn3)CC2)nc(N2CCN(C(=O)[C@H](Cc3ccc(O)cc3)n3cc(CCO)nn3)CC2)n1 was read as ABHD4 inh inactive, SIAE inh inactive and PRMT1 FP inh inactive.
Fc1ccc(C2Nc3cccc4cccc(c34)N2)cc1 was read as rCAG binder inactive, ABHD4 inh inactive, SIAE inh 19, TCR CD3 inh inactive, PRMT1 FP inh inactive and SIAE confirm inactive.
CC(=O)CSc1ccc(S(=O)(=O)N2CCN(C)CC2)cn1 was read as rCAG binder inactive, ABHD4 inh inactive, SIAE inh 23, TCR CD3 inh inactive, PRMT1 FP inh inactive and SIAE confirm inactive.
COC(=O)CSc1nnc(-c2cnccn2)n1C was read as rCAG binder inactive, ABHD4 inh inactive, SIAE inh inactive, TCR CD3 inh inactive and PRMT1 FP inh inactive.
Screening Cc1ccc2nc(-c3cccc(N)c3)[nH]c2c1 returned rCAG binder inactive, ABHD4 inh inactive, SIAE inh inactive, TCR CD3 inh inactive and PRMT1 FP inh inactive.
`C=CCOc1ccc(C(=O)/C=C2/C(=O)Nc3ccccc32)cc1` gave rCAG binder inactive, ABHD4 inh inactive, SIAE inh inactive, TCR CD3 inh inactive and PRMT1 FP inh inactive.
`CC(C)CN1C(=O)[C@]2(CC(=O)N(C)C2c2ccccc2)c2cc(-n3cc(-c4ccccc4)nn3)ccc21` (stereo partly specified) gave rCAG binder inactive, ABHD4 inh inactive, SIAE inh inactive and PRMT1 FP inh inactive.
`O=C1CC(Nc2ccccc2)C(=O)N1c1ccc(N2CCOCC2)cc1` (stereo unspecified) gave rCAG binder inactive, ABHD4 inh inactive, SIAE inh inactive, TCR CD3 inh inactive and PRMT1 FP inh inactive.
Screening O=[N+]([O-])c1ccc2c(c1)C=C1CCCCC1(N1CCCC1)O2 (stereo unspecified) returned rCAG binder inactive, ABHD4 inh inactive, SIAE inh 21, TCR CD3 inh inactive, PRMT1 FP inh inactive and SIAE confirm inactive.
CC(=O)NC(=S)Nc1ccc(-c2nc3ccc(C)cc3s2)cc1 was read as rCAG binder inactive, ABHD4 inh inactive, SIAE inh inactive, TCR CD3 inh inactive and PRMT1 FP inh inactive.
`O=C(Nc1nnc(C(F)(F)F)s1)c1c(F)cccc1F` gave rCAG binder inactive, ABHD4 inh inactive, SIAE inh 32, TCR CD3 inh inactive, PRMT1 FP inh inactive and SIAE confirm inactive.
For C[C@H](O)[C@@H]1CN2CCc3ccc(-c4ccc5c(c4)OCO5)cc3[C@@H]2C[C@@H]1N(C)C(=O)Nc1ccccc1 the results were rCAG binder inactive, ABHD4 inh inactive, SIAE inh inactive and PRMT1 FP inh inactive.
Cc1ccccc1C(=O)/C=C1\NC(=O)CS1 was read as rCAG binder inactive, ABHD4 inh inactive, SIAE inh 17, TCR CD3 inh inactive, PRMT1 FP inh inactive and SIAE confirm inactive.

Screens as filed in PubChem.
